Measured values published in ChEMBL document CHEMBL5252510, “A Novel Potent Oral Series of VEGFR2 Inhibitors Abrogate Tumor Growth by Inhibiting Angiogenesis” (J Med Chem, 2016).
pIC50: −log10 of the molar value. The source made the active and inactive calls. The rule behind the calls is not given here.

Tests used:
[1] = Antitumor activity against rat BN472 cell implanted in Brown-Norway rat assessed as tumor growth inhibition by measuring T/C ratio at 30 mg/kg, po qd measured upto 14 days; type: functional; details: time <= 14 day
Outline: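 Female Brown-Norway rats (160–180 g) received 3 mm³ BN472 tumor fragments in the mammary fat pad. Randomized at about 200 mm² tumor, 2–3 weeks after transplant, into groups of 7–8. Oral daily dosing in PEG300 vehicle for 14 days. Tumor growth curves were compared with vehicle. Experiment run twice.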

Mus musculus [2] = assay: Anti-angiogenesis activity in FVB mouse model assessed as inhibition of VEGF-induced tissue weight at 50 mg/kg, po qd treated for 4 to 6 hrs prior to chamber implantation and continuing for 4 days measured after 24 hrs post last dose; type: functional, organism-based; details: time 5.0 day
Outline: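 Chamber model in female FVB mice: VEGF (2 μg/mL) agar/heparin chambers s.c. in flank, oral dosing once daily starting 4-6 h before implantation and continuing 4 days; vascularized tissue harvested and weighed 24 h after final dose; 6 mice per group.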

[3] = target: Cyclin-dependent kinase 1 (Homo sapiens) (UniProt P06493); assay: Inhibition of human recombinant GST-fused CDK1 expressed in baculovirus expression system using poly-Glu-Tyr (4:1) as substrate measured after 10 mins in presence of gamma-[33P]-ATP by scintillation counting analysis
Outline: (§1)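 GST-fused kinase domains were expressed in baculovirus and purified on glutathione-Sepharose. 10 min at ambient temperature, stopped with EDTA. Filter binding and scintillation counting. IC50 by linear regression of percent inhibition.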

BaF3 [4] = assay: Antiproliferative activity against mouse BaF3 cells expressing ERBB2 V659E mutant assessed as cell growth inhibition measured after 72 hrs by Alamar Blue assay; details: BaF3, 72 h
BaF3 [5] = assay: Antiproliferative activity against mouse BaF3 cells expressing PTC3-RET assessed as cell growth inhibition measured after 72 hrs by Alamar Blue assay; details: BaF3, 72 h
BaF3 [6] = assay: Antiproliferative activity against mouse BaF3 cells expressing Trp-MET assessed as cell growth inhibition measured after 72 hrs by Alamar Blue assay; details: BaF3, 72 h
BaF3 [7] = assay: Antiproliferative activity against mouse BaF3 cells expressing Bcr-ABL assessed as cell growth inhibition measured after 72 hrs by Alamar Blue assay; details: BaF3, 72 h
BaF3 [8] = assay: Antiproliferative activity against mouse BaF3 cells expressing Tel-FGFR3 assessed as cell growth inhibition measured after 72 hrs by Alamar Blue assay; details: BaF3, 72 h
BaF3 [9] = assay: Antiproliferative activity against mouse BaF3 cells expressing KIT D816V mutant assessed as cell growth inhibition measured after 72 hrs by Alamar Blue assay; details: BaF3, 72 h
BaF3 [10] = assay: Antiproliferative activity against mouse BaF3 cells expressing FLT3-ITD assessed as cell growth inhibition measured after 72 hrs by Alamar Blue assay; details: BaF3, 72 h
BaF3 [11] = assay: Antiproliferative activity against mouse BaF3 cells expressing NPM-ALK assessed as cell growth inhibition measured after 72 hrs by Alamar Blue assay; details: BaF3, 72 h
[12] = target: Fibroblast growth factor receptor 3 (Homo sapiens) (UniProt P22607); assay: Inhibition of human recombinant GST-fused FGFR3 expressed in baculovirus expression system using poly-Glu-Tyr (4:1) as substrate measured after 10 mins in presence of gamma-[33P]-ATP by scintillation counting analysis; outline: as §1
BaF3 [13] = assay: Antiproliferative activity against mouse BaF3 cells assessed as cell growth inhibition measured after 72 hrs by Alamar Blue assay; details: BaF3, 72 h
BaF3 [14] = assay: Antiproliferative activity against mouse BaF3 cells expressing Tel-IGF-1R assessed as cell growth inhibition measured after 72 hrs by Alamar Blue assay; details: BaF3, 72 h
[15] = target: Hepatocyte growth factor receptor (Homo sapiens) (UniProt P08581); assay: Inhibition of human recombinant GST-fused c-MET expressed in baculovirus expression system using poly-Glu-Tyr (4:1) as substrate measured after 10 mins in presence of gamma-[33P]-ATP by scintillation counting analysis; outline: as §1
[16] = target: T1, Vascular endothelial growth factor receptor 2 (Homo sapiens, UniProt P35968); assay: Inhibition of human recombinant GST-fused VEGFR2 kinase domain transphosphorylation expressed in baculovirus expression system using poly-Glu-Tyr (4:1) as substrate measured after 10 mins in presence of gamma-[33P]-ATP by scintillation counting analysis
[17] = target: T1, Vascular endothelial growth factor receptor 2; assay: Inhibition of VEGF-induced human VEGFR2 autophosphorylation transfected in CHO cells measured after 2 hrs by chemiluminescence assay; type: cell-based
Mus musculus [18] = species: Mus musculus; assay: Antiangiogenic activity in C57BL/6jNpa mouse harbouring mouse B16-BL6 cells assessed as reduction in tumor plasma volume by measuring T/C ratio measured after 3 days by DCE-MRI assay; type: functional; details: time 3 day
Outline: (§2)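 C57BL/6JNpa mice bearing B16/BL6 cervical lymph-node metastases, at least 8 per group, anaesthetized and given contrast agent; DCE-MRI Ktrans and iAUEC (permeability) and Vp (plasma volume) measured before and again after daily treatment; change per mouse recorded, mean ± SEM, one-way ANOVA with Holm-Sidak comparisons versus vehicle.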

B16-BL6 [19] = assay: Antitumor activity against mouse B16-BL6 cells implanted in C57BL/6jNpa mouse assessed as primary tumor growth inhibition by measuring T/C ratio at 100 mg/kg, po qd administered started on day 7 post implantation measured after 21 days; type: functional; details: time 7-21 day
Outline: (§3)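 Female C57BL/6JNpa mice, 50000 B16/BL6 cells intradermally in both ear pinnae; primary tumor area (mm²) imaged days 7, 14, 21; randomized day 7 into groups of 5-6, oral dosing in PEG200 or PEG300 vehicle daily (or every 2 days) for 14 days; day 21 cervical lymph nodes weighed, metastasis lysates assayed for TIE-2 by ELISA; T/C ratios.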

BN472 cell [20] = assay: Induction of apoptosis in rat BN472 cell implanted in Brown-Norway rat assessed as effect on caspase 3 level at 100 mg/kg, po qd measured upto 14 days by microscopic analysis; type: functional, organism-based; details: time <= 14.0 day
Outline: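 BN472 fragments were grown in mammary fat pads of female Brown-Norway rats and dosed orally for 14 days. Hoechst dye was given i.v. 2 min before sacrifice. Excised tumors were cut as 10 micron frozen sections, blocked with 10 % normal goat serum/0.1 % Triton X-100 and stained with rabbit anti-rat caspase 3 (1:10), then a TRITC or FITC secondary. Read by fluorescence microscopy.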

Mus musculus [21] = species: Mus musculus; assay: Antiangiogenic activity in C57BL/6jNpa mouse harbouring mouse B16-BL6 cells assessed as reduction in iAUEC level measured after 3 days by DCE-MRI assay relative to control; type: functional; parameters: scale not given: the % may be the effect or the level left; details: time 3 day; outline: as §2
BN472 cell [22] = assay: Antitumor activity against rat BN472 cell implanted in Brown-Norway rat assessed as reduction in perfused blood vessels at 100 mg/kg, po qd measured upto 14 days by Ki67 staining based microscopic analysis; type: functional, organism-based; details: time <= 14.0 day, in the assay text read “Hoechst dye staining” for “Ki67 staining”
Outline: (§4)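 BN472-bearing Brown-Norway rats dosed orally; Hoechst dye i.v. shortly before sacrifice to mark perfused vessels; tumors cryosectioned at 10 micron, blocked in 10 % goat serum/0.1 % Triton X-100, stained with rabbit anti-Ki67 (1:200) or anti-caspase 3 (1:10) and fluorescent secondary antibodies; fluorescence microscopy.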

HUVEC [23] = assay: Antiproliferative activity against VEGF-stimulated HUVEC cells assessed as cell growth inhibition measured after 24 hrs by BrdUrd incorporation based spectrophotometric analysis; details: Homo sapiens
Mus musculus [24] = species: Mus musculus; assay: Antiangiogenic activity in C57BL/6jNpa mouse harbouring mouse B16-BL6 cells assessed as reduction in iAUEC level by measuring T/C ratio measured after 3 days by DCE-MRI assay; type: functional; details: time 3 day; outline: as §2
HUVEC [25] = assay: Antiproliferative activity against bFGF-stimulated HUVEC cells assessed as cell growth inhibition measured after 24 hrs by BrdUrd incorporation based spectrophotometric analysis; details: Homo sapiens
BaF3 [26] = assay: Antiproliferative activity against mouse BaF3 cells expressing Tel-PDGFRbeta assessed as cell growth inhibition measured after 72 hrs by Alamar Blue assay; details: BaF3, 72 h
B16-BL6 [27] = assay: Antitumor activity against mouse B16-BL6 cells implanted in C57BL/6jNpa mouse assessed as primary tumor growth inhibition at 100 mg/kg, po qd administered started on day 7 post implantation measured after 21 days relative to control; type: functional, organism-based; details: time 7-21 day; outline: as §3
B16-BL6 [28] = assay: Antitumor activity against mouse B16-BL6 cells implanted in C57BL/6jNpa mouse assessed as metastatic tumor growth inhibition by measuring T/C ratio at 100 mg/kg, po qd administered started on day 7 post implantation measured after 21 days relative to control; type: functional; details: time 7-21 day; outline: as §3
BN472 cell [29] = assay: Antitumor activity against rat BN472 cell implanted in Brown-Norway rat assessed as reduction in perfused blood vessels at 100 mg/kg, po qd measured upto 14 days by Hoechst staining based microscopic analysis; type: functional, organism-based; details: time <= 14.0 day; outline: as §4
Mus musculus [30] = species: Mus musculus; assay: Antiangiogenic activity in C57BL/6jNpa mouse harbouring mouse B16-BL6 cells assessed as reduction in K-trans level by measuring T/C ratio measured after 3 days by DCE-MRI assay; type: functional; details: time 3 day; outline: as §2
Mus musculus [31] = species: Mus musculus; assay: Antiangiogenic activity in C57BL/6jNpa mouse harbouring mouse B16-BL6 cells assessed as reduction in tumor plasma volume measured after 3 days by DCE-MRI assay relative to control; type: functional; parameters: scale not given: the % may be the effect or the level left; details: time 3 day; outline: as §2
B16-BL6 [32] = assay: Antitumor activity against mouse B16-BL6 cells implanted in C57BL/6jNpa mouse assessed as metastatic tumor growth inhibition at 100 mg/kg, po qd administered started on day 7 post implantation measured after 21 days relative to control; type: functional, organism-based; details: time 7-21 day; outline: as §3
Mus musculus [33] = species: Mus musculus; assay: Antiangiogenic activity in C57BL/6jNpa mouse harbouring mouse B16-BL6 cells assessed as reduction in K-trans level measured after 3 days by DCE-MRI assay relative to control; type: functional; parameters: scale not given: the % may be the effect or the level left; details: time 3 day; outline: as §2

COc1cc2/c(=N/c3ccc(Br)cc3F)nc[nH]c2cc1OCC1CCN(C)CC1 [VANDETANIB]
T/C [1]: 0.35
Activity (Mus musculus [2]): Active

CNC(=O)c1cc(Oc2ccc(NC(=O)Nc3ccc(Cl)c(C(F)(F)F)c3)cc2)ccn1 [SORAFENIB]
inhibition [3]: Active
pIC50 (BaF3 [4]): 5.38
pIC50 (BaF3 [5]): 7.11
pIC50 (BaF3 [6]): 5.13
pIC50 (BaF3 [7]): 5.24
pIC50 (BaF3 [8]): 5.61
pIC50 (BaF3 [9]): 5.55
pIC50 (BaF3 [10]): 7.92
pIC50 (BaF3 [11]): 5.99
inhibition [12]: Active
pIC50 (BaF3 [13]): < 5.00
pIC50 (BaF3 [14]): 5.43
inhibition [15]: Active

CCN1CCN(Cc2ccc(NC(=O)Nc3ccc(Oc4cc(NC)ncn4)cc3)cc2C(F)(F)F)CC1 [AST-487]
pIC50 [16]: 8.52
pIC50 [17]: 6.64

Clc1ccc(Nc2nnc(Cc3ccncc3)c3ccccc23)cc1.O=C(O)CCC(=O)O
T/C (Mus musculus [18]): 0.67
pIC50 (BaF3 [4]): < 5.00
T/C (B16-BL6 [19]): 0.44
Activity (BN472 cell [20]): Active
pIC50 (BaF3 [5]): < 5.00
Activity (Mus musculus [21]): 33%
pIC50 (BaF3 [6]): < 5.00
pIC50 (BaF3 [7]): < 5.00
Activity (BN472 cell [22]): Active
pIC50 (HUVEC [23]): 8.15
pIC50 (BaF3 [8]): < 5.00
pIC50 (BaF3 [9]): < 5.00
pIC50 (BaF3 [10]): < 5.00
T/C (Mus musculus [24]): 0.61
pIC50 (HUVEC [25]): < 5.52
pIC50 (BaF3 [11]): < 5.00
pIC50 (BaF3 [26]): 7.12
Activity (B16-BL6 [27]): Active
T/C (B16-BL6 [28]): 0.34
pIC50 (BaF3 [13]): < 5.00
pIC50 (BaF3 [14]): < 5.00
Activity (BN472 cell [29]): Active
T/C (Mus musculus [30]): 0.49
Activity (Mus musculus [31]): 33%
Activity (B16-BL6 [32]): Active
Activity (Mus musculus [33]): 51%
